Laboratory results from PMC9924099 (Journal of medicinal chemistry, 2021).
Where two headings read alike, the source gives them in different places.

How the values were obtained:
WT p53 MCF-7 cells [1] = experiment: Annexin V staining; format: cell-based, human; settings: MCF-7, 24 h
Outline: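 After 24 h exposure to test compound or DMSO, MCF-7 cells (RPMI 1640, 10% FBS, 1% penicillin/streptomycin, 1% L-glutamine) were scraped, PBS-washed and taken up in Annexin V binding buffer. They were stained with fluorochrome-conjugated Annexin V for 15 min at RT in the dark, then PI staining solution was added. Flow cytometry read-out; % Annexin V-positive cells expressed relative to DMSO.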

[2] = test system: p53^R280K MDA-MB-231 cells; experiment: qRT-PCR gene expression; format: cell-based, human; settings: for expression of canonical p53 targets p21 and NOXA: MDA-MB-231, 6 μM, 4 h; for p53 mRNA levels: MDA-MB-231, 4 h
Outline: (§1)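 Cells were exposed to 6 μM test compound or DMSO for 4 h. RNA was extracted and reverse-transcribed, and transcripts were quantified by TaqMan qRT-PCR normalised to GAPDH. Values are means with SD from triplicates of repeated experiments.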

[3] = test system: mammary epithelial cells (MCF10A); experiment: Proliferation of normal cells; format: cell-based, human
colon cells (CCD841) = experiment: Proliferation of normal cells; format: cell-based, human
[4] = test system: caspase 3 and PARP1 in p53^R280K MDA-MB-231 cells; experiment: Western blot of caspase 3 and PARP1; format: cell-based, human; settings: MDA-MB-231, 24 h
Outline: (§2)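 Cells grown in RPMI 1640 with 10% FBS, 1% penicillin/streptomycin and 1% L-glutamine, then given test compound or DMSO control for 24 h. Lysed 30 min on ice in Tris-Cl pH 8.0/NaCl/glycerol/NP-40/EDTA buffer with protease inhibitors, then cleared. 100 μg lysate run on 4-12% SDS-PAGE, transferred to PVDF, probed with anti-PARP and anti-caspase 3 (1:1000 each). ECL detection.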

[5] = test system: p53^R280K MDA-MB-231 cells; experiment: WST-1 cell proliferation assay; format: cell-based, human; settings: for IC50: Homo sapiens, read-out: IC50, inhibition of cell proliferation
[6] = test system: p53^R280K MDA-MB-231 cells; experiment: Annexin V staining; format: cell-based, human; settings: MDA-MB-231, 6 μM or 12 μM, 24 h
[7] = test system: p53^R273H MDA-MB-468 cells; experiment: WST-1 cell proliferation assay; format: cell-based, human; settings: Homo sapiens, read-out: IC50, inhibition of cell proliferation
[8] = target: p53^R280K in MDA-MB-231 cells (Homo sapiens, UniProt P04637, R280K); experiment: Western blot of p53 expression; format: cell-based; settings: MDA-MB-231, 6 μM or 12 μM, 24 h
Outline: (§3)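 Cells were treated 24 h with 6 μM or 12 μM test compound or DMSO and lysed in NP-40/Tris-Cl pH 8.0 buffer with protease inhibitors. Load on 4–12% SDS-PAGE was 20 μg for MDA-MB-231 and MDA-MB-468 or 50 μg for MCF-7. After PVDF transfer, blots were probed with p53 DO-1 antibody, reprobed for GAPDH as loading control and developed by ECL.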

[9] = test system: caspase 3 and PARP1 in WT p53 MCF-7 cells; experiment: Western blot of caspase 3 and PARP1; format: cell-based, human; settings: MCF-7 (caspase 3-deficient), 24 h
Outline: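 MCF-7 cells were treated with test compound or DMSO for 24 h and lysed on ice for 30 min (20 mM Tris-Cl pH 8.0, 137 mM NaCl, 10% glycerol, 1% NP-40, 2 mM EDTA, protease inhibitors). Lysates were cleared at 18,500 × g. 100 μg lysate was run on 4–12% SDS-PAGE, transferred to PVDF and probed with anti-PARP and anti-caspase 3 (1:1000), HRP secondary and ECL. GAPDH served as loading control.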

[10] = test system: p53^R273H MDA-MB-468 cells; experiment: Annexin V staining; format: cell-based, human; settings: MDA-MB-468, 6 μM or 12 μM; for increase in Annexin V stained cells compared to DMSO: 24 h
[11] = target: p53^R273H in MDA-MB-468 cells (Homo sapiens, UniProt P04637, R273H); experiment: Western blot of p53 expression; format: cell-based; settings: MDA-MB-468, 6 μM or 12 μM, 24 h
Outline: as §3

[12] = test system: p53^R273H MDA-MB-468 cells; experiment: qRT-PCR gene expression; format: cell-based, human; settings: for expression of MDM2 / expression of canonical p53 targets p21 and NOXA: MDA-MB-468, 6 μM; for expression of canonical p53 targets p21 and NOXA: 4 h; for p53 mRNA levels: MDA-MB-468, 4 h
Outline: as §1

[13] = test system: caspase 3 and PARP1 in p53^R273H MDA-MB-468 cells; experiment: Western blot of caspase 3 and PARP1; format: cell-based, human; settings: MDA-MB-468, 24 h
Outline: as §2

WT p53 MCF-7 cells [14] = experiment: qRT-PCR gene expression; format: cell-based, human; settings: for expression of MDM2 / expression of canonical p53 targets p21 and NOXA: MCF-7, 6 μM; for expression of canonical p53 targets p21 and NOXA: 4 h; for p53 mRNA level: MCF-7, 4 h
Outline: as §1

WT p53 in MCF-7 cells = WT p53 in MCF-7 cells (Homo sapiens, UniProt P04637); experiment: Western blot of p53 expression; format: cell-based; settings: MCF-7, 6 μM or 12 μM, 24 h
Outline: as §3

ATM in MDA-MB-231 cells = experiment: Western blot of pATM S1981; format: cell-based, human; settings: MDA-MB-231, 6 μM, 24 h
Outline: (§4)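 Cells were treated 24 h with 6 μM test compound or DMSO and lysed in NP-40 buffer; 250 μg lysate was run on 4–12% SDS-PAGE and transferred to PVDF. Probing used anti-pATM Ser1981 (1:500) with HRP anti-mouse IgG (1:1000) and ECL detection, then reprobing with anti-GAPDH (1:5000). Experiments were done in triplicate.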

ATM in MDA-MB-468 cells = experiment: Western blot of pATM S1981; format: cell-based, human; settings: MDA-MB-468, 6 μM, 24 h
Outline: as §4

[15] = test system: p53 knockdown MDA-MB-468 cells; experiment: WST-1 proliferation after p53 siRNA knockdown; format: cell-based, human; settings: p53 siRNA MDA-MB-468 vs NS siRNA cells
Outline: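 MDA-MB-468 cells at 50–60% confluence received p53 SMARTpool siRNA or non-specific siRNA (0.430 nmol with Lipofectamine 2000 in Opti-MEM, 5 h), with a second transfection 24 h later. At 72 h after the first transfection, cells were treated with test compound or DMSO. Proliferation was then measured by WST-1 as % of DMSO.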

[16] = test system: p53^R280K MDA-MB-231 cells; experiment: Flow-cytometric cell cycle analysis; format: cell-based, human; settings: MDA-MB-231, 6 μM, 24 h; DMSO 42.9%
Log P determination = format: physicochemical; settings: octanol/sodium phosphate buffer (pH 7.4)
WT p53 MCF-7 cells [17] = experiment: WST-1 cell proliferation assay; format: cell-based, human; settings: MCF-7, 24 h or 72 h; compared to mutant p53 cells
Outline: (§5)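 WST-1 assay. Test compound in DMSO was added to cells at 40,000 cells/ml, giving 1% DMSO final, and plated at 4,000 cells/well in duplicate; medium-only wells served as background. Incubation was 24 h or 72 h at 37 °C, then WST-1 for 2 h and OD450 read. Proliferation is expressed as % of DMSO control; triplicate experiments. MCF-7 grown in RPMI 1640, MDA-MB-436 in DMEM.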

[18] = test system: p53 null MDA-MB-436 cells; experiment: WST-1 cell proliferation assay; format: cell-based, human; settings: MDA-MB-436, 24 h and 72 h; compared to MDA-MB-231 or MDA-MB-468
Outline: as §5

[19] = test system: ATM in WT p53 MCF-7 cells; experiment: Western blot of pATM S1981; format: cell-based, human; settings: MCF-7, 6 μM, 24 h
Outline: as §4

SMILES	increase in Annexin V stained cells compared to DMSO (WT p53 MCF-7 cells [1])	expression of canonical p53 targets p21 and NOXA [2]	p53 mRNA levels [2]	levels of uncleaved caspase 3, uncleaved PARP1 and cleaved-PARP1 [4]	IC50 ([5]; MDA-MB-231, 24 h) [µM]	IC50 ([5]; MDA-MB-231, 72 h) [µM]	increase in Annexin V stained cells compared to DMSO [6]	IC50 ([7]; MDA-MB-468, 24 h) [µM]	IC50 ([7]; MDA-MB-468, 72 h) [µM]	mutant p53 expression (western blot) [8]	levels of uncleaved PARP1 and cleaved-PARP1 [9]	increase in Annexin V stained cells compared to DMSO [10]	mutant p53 expression (western blot) [11]	expression of MDM2 [12]	expression of canonical p53 targets p21 and NOXA [12]	p53 mRNA levels [12]	levels of uncleaved caspase 3, uncleaved PARP1 and cleaved-PARP1 [13]	expression of MDM2 (WT p53 MCF-7 cells [14])	expression of canonical p53 targets p21 and NOXA (WT p53 MCF-7 cells [14])	p53 mRNA level (WT p53 MCF-7 cells [14])	other results
[Se]=C=NCCC12CC3CC(CC(C3)C1)C2 [Ad-ISeC 14, 1-Isoselenocyanato-2-(adamantan-1-yl)ethane]	not in MCF-7 cells	significantly enhanced the levels of p21 and NOXA	remained unchanged	decrease in the levels of uncleaved caspase 3 and PARP-1 and an increase in the levels of cleaved-PARP1 fragment	6 to 12	6 to 12	enhanced the apoptotic potential	6 to 12	6 to 12	significant reduction in mutant p53 expression	did not detect any significant change	enhanced the apoptotic potential	significant reduction in mutant p53 expression	statistically significant elevation of MDM2	significantly enhanced the levels of p21 and NOXA	remained unchanged	decrease in the levels of uncleaved caspase 3 and PARP-1 and an increase in the levels of cleaved-PARP1 fragment	statistically significant elevation of MDM2	significant increase in the expression levels	increase in the p53 mRNA level	IC50 compared with mutant p53 tumor cells (in words) ([3]; MCF10A normal cells vs MDA-MB-231 and MDA-MB-468): significantly higher; IC50 compared with mutant p53 tumor cells (in words) (colon cells (CCD841); CCD841 normal cells vs MDA-MB-231 and MDA-MB-468): significantly higher; level of apoptosis compared to Ad-ITC 5 [10]: > 2 fold; WT p53 expression (western blot) (WT p53 in MCF-7 cells): marginally elevated
S=C=NCCCC12CC3CC(CC(C3)C1)C2 [Ad-ITC 6, 1-Isothiocyanato-3-(adamantan-1-yl)propane]	did not display any significant increase	enhanced the expression of the canonical p53 targets p21 and NOXA	remained unchanged	significant decrease in the levels of uncleaved caspase 3 and PARP1	12 to 24	12 to 24	2.0-5.1 fold	12 to 24	12 to 24	differential decrease in the expression of mutant p53	did not detect any significant decrease in the levels of uncleaved PARP1 or accumulation of cleaved-PARP1 fragments	2.0-5.1 fold	differential decrease in the expression of mutant p53	enhanced the expression of MDM2	enhanced the expression of the canonical p53 targets p21 and NOXA	remained unchanged	significant decrease in the levels of uncleaved caspase 3 and PARP1	enhanced the expression of MDM2	upregulated expression of p21 and NOXA	increase in the p53 mRNA level	IC50 compared with mutant p53 tumor cells (in words) [3]: significantly higher; phosphorylation of ATM at S1981 (ATM in MDA-MB-231 cells): phosphorylation of ATM at S1981; IC50 compared with mutant p53 tumor cells (in words) (colon cells (CCD841)): significantly higher; inhibition of cell proliferation (in words) ([5]; MDA-MB-231, 24 h or 72 h): dose-dependent activity; phosphorylation of ATM at S1981 (ATM in MDA-MB-468 cells): phosphorylation of ATM at S1981; sensitivity of cell proliferation (in words) [15]: markedly reduced sensitivity; cells in G1 phase [16]: 48.2%; logP at 18 h (Log P determination): 5.17; inhibition of cell proliferation / sensitivity (in words) (WT p53 MCF-7 cells [17]): remarkably less sensitive; sensitivity of cell proliferation (in words) [18]: significantly reduced sensitivity; pATM-S1981 [19]: absent; WT p53 expression (western blot) (WT p53 in MCF-7 cells): did not decrease WT p53 expression
